The record followed here is ChEMBL document CHEMBL3994628, “Coumarin derivatives as potential antitumor agents: Growth inhibition, apoptosis induction and multidrug resistance reverting activity” (Eur J Med Chem, 2017).

Molecules are shown by their SMILES. Active and inactive are the calls of the source. The calls are words filed in the database; no cut-off is given here.

Test [1] is described as follows: Growth inhibition of human LoVo/DX cells after 24 hrs by MTT assay. It is filed as functional, cell-based. The procedure, abridged: (§1)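 Cells were plated at 2x10^4 cells/cm2 and grown in RPMI 1640 with 10% FBS and 2 mM glutamine at 37 °C. They were exposed for 24 h to 0.01-100 µM, diluted from a 10 mmol/L DMSO stock, in triplicate. MTT was then added at 0.2 mg/mL in PBS for 4 h and the formazan dissolved in DMSO. A540 was read and IC50 taken from the dose-response curve, mean ± SD. The ratio compares the IC50s of the two lines.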

Test [2] is filed under the species Homo sapiens. Put plainly: Inhibition of P-gp in human LoVo/DX cells assessed as reduction in Rhodamine123 efflux at 2.5 uM preincubated for 15 mins followed by Rhodamine123 addition measured after 1 hr by flow cytometry. It is filed as cell-based. The essentials:
(§2)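 LoVo/Dx cells at 3x10^5 cells/mL in serum-free, phenol red-free medium were preincubated at room temperature for 15 min at 2.5 or 10 µM. Rhodamine 123 was then added at 2 µM for 1 h at 37 °C in the dark. After a PBS wash, fluorescence was read by flow cytometry at 488 nm excitation and 530 nm emission. Mean control fluorescence was subtracted. Verapamil served as positive control. Data are mean ± SD of ≥3 experiments.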
On the technique in general: In flow cytometry, cells or beads pass a laser one at a time.

Test [3] is filed under the species Homo sapiens. Description: Inhibition of P-gp in human LoVo/DX cells assessed as reduction in Rhodamine123 efflux at 10 uM preincubated for 15 mins followed by Rhodamine123 addition measured after 1 hr by flow cytometry. The format is cell-based. The essentials:
as §2

The species named for test [4] is Homo sapiens. Put plainly: Substrate activity at P-gp in human LoVo/DX cells assessed as ATP consumption at 10 uM after 2 hrs by ATPlite assay. The format is cell-based. Background: Cellular ATP, detected with luciferase, serves as a proxy for viable cell number.
Test [5] concerns LoVo. Put plainly: Growth inhibition of human LoVo cells after 24 hrs by MTT assay. The format is functional, cell-based. The procedure, abridged: as §1
Test [6] deals with LoVo. Put plainly: Cell cycle arrest in human LoVo cells assessed as accumulation at G0/G1 phase after 24 hrs by propidium iodide staining based flow cytometry. It is filed as functional.
Test [7] deals with LoVo. Description: Induction of apoptosis in human LoVo cells assessed as caspase-activation using DEVD as substrate at cytotoxic concentration after 24 hrs by fluorimetric assay relative to control. It is filed as functional. The essentials: (§3)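 After 24 h exposure at cytotoxic concentration, DEVD-hydrolysing caspase activity was measured fluorimetrically in cell extracts. Values are given as percentage increase over untreated control, set at 100%. Data are mean ± SD of at least three independent experiments.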

Test [8] has as its system LoVo. Description: Cell cycle arrest in human LoVo cells assessed as accumulation at G2/M phase after 24 hrs by propidium iodide staining based flow cytometry. The format is functional.
In test [9] the test system is LoVo. Put plainly: Cytotoxic activity against human LoVo cells after 24 hrs by phase contrast microscopic method. It is filed as functional, cell-based. The essentials:
(§4)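 LoVo or LoVo/Dx cells were plated at 2x10^4 cells/cm2 in RPMI 1640 with 10% FBS and exposed for 24 h. Phase contrast microscopy was used to judge growth delay without cell death (cytostatic) or cell death, shown as floating cells (cytotoxic).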

For test [10], the system named is LoVo. Put plainly: Cytostatic activity against human LoVo cells by phase contrast microscopic method. It is filed as functional, cell-based. The procedure, abridged: as §4
Test [11] deals with LoVo/DX. Put plainly: Cell cycle arrest in human LoVo/DX cells assessed as accumulation at S phase after 24 hrs by propidium iodide staining based flow cytometry. The format is functional.
Test [12] can be described thus: Selectivity ratio of IC50 for human LoVo/DX cells to IC50 for human LoVo cells. The format is functional. The essentials:
as §1

Test [13] deals with LoVo/DX. Put plainly: Cytotoxic activity against human LoVo/DX cells after 24 hrs by phase contrast microscopic method. It is filed as functional, cell-based. The essentials:
as §4

In test [14] the test system is LoVo/DX. Put plainly: Cytostatic activity against human LoVo/DX cells by phase contrast microscopic method. The format is functional, cell-based. The procedure, abridged: as §4
In test [15] the test system is LoVo/DX. Put plainly: Induction of apoptosis in human LoVo/DX cells assessed as caspase-activation using DEVD as substrate at cytotoxic concentration after 24 hrs by fluorimetric assay. It is filed as functional, cell-based. The procedure, abridged:
as §3

The species named for test [16] is Homo sapiens. Description: Inhibition of P-gp in human LoVo/DX cells assessed as reduction in Rhodamine123 efflux at 2.5 to 10 uM preincubated for 15 mins followed by Rhodamine123 addition measured after 1 hr by flow cytometry relative to verapamil. The format is cell-based. The essentials:
as §2

For test [17], the system named is LoVo/DX. Description: Cell cycle arrest in human LoVo/DX cells assessed as accumulation at G0/G1 phase after 24 hrs by propidium iodide staining based flow cytometry. It is filed as functional.
Test [18] deals with LoVo/DX. Description: Cell cycle arrest in human LoVo/DX cells assessed as accumulation at G2/M phase at 3.6 uM after 24 hrs by propidium iodide staining based flow cytometry. It is filed as functional.
The nature of test [19]: Selectivity ratio of IC50 for human LoVo cells to IC50 for human LoVo/DX cells. The format is functional. The essentials:
as §1

Test [20] in a line: Induction of apoptosis in human LoVo/DX cells assessed as caspase-activation using DEVD as substrate at cytotoxic concentration after 24 hrs by fluorimetric assay relative to sensitive LoVo cells. It is filed as functional.
The subject of test [21] is LoVo/DX. Description: Cell cycle arrest in human LoVo/DX cells assessed as accumulation at G0/G1 phase at 1.8 uM after 24 hrs by propidium iodide staining based flow cytometry. It is filed as functional.
Test [22] has as its system LoVo. Description: Cell cycle arrest in human LoVo cells assessed as accumulation at G2/M phase at 3.5 to 7 uM after 24 hrs by propidium iodide staining based flow cytometry. It is filed as functional.

As a reminder, the IC50 is the midpoint of a concentration-inhibition curve. High values mean a need for much substance, low ones inhibition by little substance.

As to `C/C(C#CCN1CCN(C(c2ccc(F)cc2)c2ccc(F)cc2)CC1)=C\COc1ccc2ccc(=O)oc2c1`, the IC50 in test [1] came out at 60 µM; in the test on LoVo [5], 47 µM. Besides, the “P-gp inhibition (active/not active)” value in the test listed under Homo sapiens [2] and in the test listed under Homo sapiens [3] was “Active” in each case. Also, the outcome in the test filed under Homo sapiens [4] was Active.
Take `C/C(C#CCN1CCN(Cc2ccccc2)CC1)=C\COc1ccc2ccc(=O)oc2c1`: the half-maximal inhibitory concentration (IC50) was 19.6 µM in test [1] and 67.6 µM in the test on LoVo [5]. The “P-gp inhibition (active/not active)” value in the test listed under Homo sapiens [2] was “Active”.
Taken in the same sequence, the figures for `C/C(C#CCN1CCN(c2ccccc2)CC1)=C\COc1ccc2ccc(=O)oc2c1` were 12 µM, 41 µM and “Active”.
In the case of `C/C(C#CCN1CCC(n2c(=O)[nH]c3ccccc32)CC1)=C\COc1ccc2ccc(=O)oc2c1`, the concentration for half-maximal inhibition (IC50) was 5 µM in [1] and 2.5 µM in the test with LoVo [5]. Also, the Activity result was “Dose-dependent effect” in the test on LoVo [6], 19% with LoVo [7], “Dose-dependent effect” in the test with LoVo [8] and “Dose-dependent effect” in the test on LoVo/DX [11]. The “P-gp inhibition (active/not active)” value in the test filed under Homo sapiens [2] and in the test filed under Homo sapiens [3] was “Active” throughout. The outcome in the test with LoVo [9], in the test with LoVo [10], in the test with LoVo/DX [13], in the test listed under Homo sapiens [4], in the test with LoVo/DX [14] and in the test on LoVo/DX [15] was Active. In [12], the “Ratio IC50” value was determined as 2.
Regarding `C/C(C#CCN1CCCCC1)=C\COc1ccc2ccc(=O)oc2c1`, the IC50 was determined as 33 µM in [1] and 62 µM in the test with LoVo [5]. In addition, the “P-gp inhibition (active/not active)” value in the test listed under Homo sapiens [2] is “Active”.
With `COc1ccc(CCN(C)CC#C/C(C)=C/COc2ccc3ccc(=O)oc3c2)cc1OC`, the IC50 came out at 15.4 µM in [1] and 40 µM in the test on LoVo [5]. Also, the “P-gp inhibition (active/not active)” value in the test listed under Homo sapiens [2] and in the test listed under Homo sapiens [3] was “Active” in each case. The fold change (FC) in the test listed under Homo sapiens [16] worked out at 10. In the test filed under Homo sapiens [4], the outcome was inactive.
Turning to `C#C/C(C)=C/COc1ccc2ccc(=O)oc2c1`, the IC50 in test [1] is 71.5 µM; in the test on LoVo [5] it was 48 µM. Also, the “P-gp inhibition (active/not active)” value in the test filed under Homo sapiens [2] is “inactive”.
Regarding `COc1cc2c(cc1OC)CN(CC#C/C(C)=C/COc1ccc3ccc(=O)oc3c1)CC2`, the IC50 in test [1] came out at 10.6 µM; in the test with LoVo [5] it was 10.7 µM. Also, the Activity result with LoVo [6] is “Dose-dependent effect”; in the test on LoVo [7], 39%; in the test with LoVo/DX [17] it was “Dose-dependent effect”. In addition, the “P-gp inhibition (active/not active)” value in the test filed under Homo sapiens [2] and in the test listed under Homo sapiens [3] was “Active” in each case. Besides, the outcome with LoVo [9], with LoVo [10], in the test on LoVo/DX [13], in the test with LoVo/DX [14] and in the test with LoVo/DX [15] was Active. Also, the outcome in the test listed under Homo sapiens [4] was inactive.
Turning to `COc1ccc(CCN(C)CCCC(C#N)(c2ccc(OC)c(OC)c2)C(C)C)cc1OC` (stereo not given), the outcome in the test filed under Homo sapiens [4] was Active.
With `CC(C)=CCOc1ccc2ccc(=O)oc2c1` [7-PRENYLOXYCOUMARIN], the IC50 was 50.3 µM in test [1] and 30 µM in the test with LoVo [5]. Further, in the test listed under Homo sapiens [2], the “P-gp inhibition (active/not active)” value is “Active”.
As to `C/C(C#CCN1CCN(C2c3ccccc3-c3ccccc32)CC1)=C\COc1ccc2ccc(=O)oc2c1`, the values for the 50% inhibitory concentration (IC50) (in test [1]; with LoVo [5]) were 1.8 µM and 3.5 µM, respectively. The Activity in the test on LoVo [7] is recorded as 72%. Moreover, the “P-gp inhibition (active/not active)” value in the test filed under Homo sapiens [2] was “Active”. Moreover, the result in the test on LoVo [9], with LoVo [10], in the test on LoVo/DX [18], in the test with LoVo/DX [13], in the test listed under Homo sapiens [4] and with LoVo/DX [21] was Active. Further, the outcome with LoVo/DX [14] and in the test on LoVo [22] was Active. The “P-gp inhibition (active/not active)” value in the test filed under Homo sapiens [3] was “inactive”. The “Ratio IC50” value in test [19] is 2. Also, in test [20], the “fold change (FC)” value is recorded as 3.
